A selection: hits, their analogues and other compounds. The true share with any hit is near 2.4%.
SIAE inh: blocks human sialic acid acetylesterase | Q9HAT2 | SIAE FP-Rh probe binding, fluorescence polarization | inhibition, % at 9.66 µM | 0.69% of 370,000 active;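 active = inhibition above a cutoff: mean of compounds within the control limits plus 3 SD of those, cut at about 17% in these data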;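 note: 0% = plate median of compound wells and 100% = probe without SIAE protein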
GSTO1 inh: counter-screen for RBBP9 inhibitors: inhibitors of human GSTO1; P78417; recombinant GSTO1, activity-based probe fluorescence polarization; inhibition, % at 5.96 µM; 1.1% of 300,000 active; AID 1974;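 active = inhibition above the campaign mean inhibition plus 3 SD, cut at about 35% in these data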;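 note: 0% = GSTO1-1 with DMSO and 100% = wells lacking GSTO1-1 enzyme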
Target sequence (P78417 whole entry, looked up): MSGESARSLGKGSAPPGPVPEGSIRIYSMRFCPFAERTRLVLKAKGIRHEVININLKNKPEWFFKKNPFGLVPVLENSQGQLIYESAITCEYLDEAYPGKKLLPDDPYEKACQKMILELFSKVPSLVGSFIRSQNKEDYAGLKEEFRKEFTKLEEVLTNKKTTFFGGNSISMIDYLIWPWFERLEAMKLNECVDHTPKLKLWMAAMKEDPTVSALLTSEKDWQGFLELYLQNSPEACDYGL
TDP2 absorb: TDP2 (human) inhibition, absorbance primary screen; recombinant TDP2, T5PNP hydrolysis, p-nitrophenol absorbance 415 nm; AID 720702; O95551; inhibition, % at 12.8 µM; 0.34% of 370,000 active;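 active = inhibition above the mean of all tested compounds plus 3 SD, set per campaign, cut at about 25% in these data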;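 note: 0% = DMSO with enzyme and 100% = buffer with substrate but no TDP2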
Target sequence (O95551 whole entry, looked up): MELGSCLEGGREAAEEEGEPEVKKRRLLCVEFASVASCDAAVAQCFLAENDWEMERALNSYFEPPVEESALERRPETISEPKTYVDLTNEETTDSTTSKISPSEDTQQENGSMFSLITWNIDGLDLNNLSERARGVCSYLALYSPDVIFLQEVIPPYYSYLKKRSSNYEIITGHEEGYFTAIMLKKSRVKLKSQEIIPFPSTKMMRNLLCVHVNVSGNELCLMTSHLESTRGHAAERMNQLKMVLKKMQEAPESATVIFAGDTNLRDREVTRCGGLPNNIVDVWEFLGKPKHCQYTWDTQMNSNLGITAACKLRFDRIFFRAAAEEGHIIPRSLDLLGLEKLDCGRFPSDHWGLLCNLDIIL
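Incubation: 2 h at 37 °C; Test system: recombinant human TDP2; Quantity: enzyme 120 nM; Read-out basis: percent inhibition; Medium: 50 mM Tris-HCl pH 7.5 with Mg2+, KCl, DTT, BSA; Repeats: single replicate; Compound: 12.8 µM single point, 1% DMSO; Signal: epi absorbance; Reagent: 5 mM T5PNP chromogenic substrate; Benchmarks: no-enzyme high, DMSO-plus-enzyme low.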
PAD4 inh: PAD4 (human) enzyme inhibition. Q9UM07. recombinant PAD4, RCA probe fluorescence polarization. inhibition, % at 6.36 µM. 0.41% of 330,000 active. AID 485272;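 active = percent inhibition above a cutoff equal to the mean of all tested compounds plus 3 SD, cut at about 15% in these data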;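 note: 0% = PAD4 with RCA probe and DMSO and 100% = probe without PAD4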
Apaf-1 inh: inhibitors of human Apaf-1 apoptosome. inhibition, % at 20 µM. O14727. 0.71% of 330,000 active. AID 489030. reconstituted apoptosome caspase-3 activity, DEVD-Rh110 fluorescence; active = inhibition of at least 40% at 20 µM;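 note: plate controls were DMSO wells for no effect and DEVD-CHO caspase inhibitor wells for full effect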
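System – cell-free apoptosome with Apaf-1, procaspase-3 and caspase-9 · Buffer or medium – pH 7.5 Hepes buffer with CHAPS, BSA, DTT · Also added – cytochrome c with DEVD-Rh110 · Times – 30 min compound preincubation, 50 min activation, room temperature · Technique – Rh110 fluorescence intensity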
TCR CD3 inh: human TCR-CD3 binding inhibition. TAMRA-labeled TCR probe fluorescence, biochemical. inhibition, % at 9.4 µM. 0.37% of 360,000 active; in the data active = inhibition above about 19%;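 note: recombinant mutant TCR 2C K166C tagged with TAMRA read by polarization; 0% = receptor in buffer alone and 100% = receptor with positive control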
The depositor's hits bear a star; · = not tested or not shown.

SMILES	SIAE inh	GSTO1 inh	TDP2 absorb	PAD4 inh	Apaf-1 inh	TCR CD3 inh
O=C(NCc1ccco1)c1cccc(-c2cncc3nccn23)c1	0	·	6	·	·	3
CC(C)c1onc(C(=O)NCc2ccc(F)cc2)c1[N+](=O)[O-]	10	37*	2	5	6	1
O=C(CSc1nc2ccccc2c(=O)n1-c1ccccc1F)Nc1ccc2c(c1)CCC2	-5	-9	3	-1	11	6
Oc1cc(-n2cccn2)c(O)cc1-n1cccn1	4	70*	11	-13	·	9
COc1ccccc1N1CCN(CCC(=O)Nc2cccc(F)c2)CC1	9	·	-6	·	·	6
S=C1NCCOCCOCCOCCOCCNC(=S)N2CCOCCOCCN1CCOCC2	-1	9	-20	0	4	-6
N#Cc1cccc(N=Cc2c(O)ccc3ccccc23)c1	9	38*	1	-6	11	4
COc1cccc(NC(=O)C2CCC(CNS(=O)(=O)c3ccc4c(c3)CC(C)N4C(C)=O)CC2)c1 (stereo not drawn)	0	35*	-4	4	1	-4
Clc1cc(Cl)c2nc(N3CCOCC3)sc2c1	4	2	3	0	9	9
CCc1ccc(NC(=O)c2ccc(F)c(S(=O)(=O)NCC3COc4ccccc4O3)c2)cc1 (stereo not drawn)	-97	-18	-9	1	10	6
CCCN(CCC)S(=O)(=O)c1cccc(C(=O)N=c2sccn2C)c1	0	0	-3	-3	30	8
COc1ccc2nc3ccccc3nc2c1NC(=O)c1ccccc1Cl	-5	7	-9	3	14	1
COc1cccc(-c2cc(C(=O)N/N=C/c3cccc(OC)c3OC)c3ccccc3n2)c1	-52	-24	4	2	14	-9
COc1cc(/C=C/C(=O)OCC(=O)N(C)Cc2ccccc2)ccc1O	7	·	0	-1	-2	0
O=c1cc(-c2c(O)c3ccccc3n(Cc3ccccc3)c2=O)[nH][nH]1	4	36*	-8	-4	17	9
COc1cc(C#Cc2c(-c3cncn3C)n(C)c3ccc(-c4cnc(OC)nc4)cc23)cc(OC)c1	-20	·	-6	-7	42*	5
C(=N\n1cncn1)/c1ccc(N2CCOCC2)cc1	-3	-2	3	-1	3	-3
COC1=C(N)C(=O)c2nc(-c3nc(C(=O)O)c(C)c(-c4ccc(OC)c(OC)c4O)c3N)ccc2C1=O	·	·	·	·	84*	·
CCOC(=O)CCC(=O)Nc1ccc(S(=O)(=O)Nc2cc(OC)nc(OC)n2)cc1	10	1	10	2	-3	-3
O=C(Nc1ccccc1)c1ccc2c(c1)CCN2S(=O)(=O)c1ccccc1	-7	-8	5	-2	11	2
C=CCn1c(SCC(=O)Nc2sccc2C(N)=O)nc2ccc(Cl)cc2c1=O	-6	9	2	-7	19	4
Cc1ccc2c(c1)C=CC(C)(C)S2(=O)=O	0	0	1	2	3	3
COCCN(C(=O)CCl)C(C(=O)NC1CCCCC1)c1ccccc1C (stereo not drawn)	-1	99*	-7	2	-7	1
CC1CN(C(C)C(=O)NC(c2ccccc2)c2ccccc2)CC(C)O1 (stereo not drawn)	-5	-1	0	-4	6	-5
Cc1ccc(S(=O)(=O)N2CCOCC2)cc1NC(=O)COC(=O)CNC(=O)c1ccc(C(C)(C)C)cc1	0	35*	7	-9	17	7
SMILES	SIAE inh	GSTO1 inh	TDP2 absorb	PAD4 inh	Apaf-1 inh	TCR CD3 inh
CC(=O)N(C)c1ccc(N=Nc2c(C)[nH]n(-c3ccccc3)c2=O)cc1	10	-2	15	2	22	2
CC(/C=N/NC(=O)Cc1cc(=O)[nH][nH]1)=C\c1ccccc1	0	31	4	-7	60*	-4
Cc1c(C(=O)O)cccc1-c1ccc(/C=C2\SC(=O)NC2=O)o1	-4	35*	0	-4	23	-2
COc1ccc(NC(=O)c2cc([N+](=O)[O-])ccc2N2CCCCC2)cc1	-4	-4	3	1	9	6
OCCNc1nc(Nc2ccc(Br)cc2)nc2ccccc12	18*	-14	4	-7	27	-2
Cc1cc(C)c(NC(=O)COC(=O)CCn2c(C)csc2=O)c(C)c1	-4	1	-4	-1	4	3
COc1ccc(CCNC(=O)CCCn2ncn3c(cc4occc43)c2=O)c(OC)c1	1	-1	-11	2	9	-1
CCOc1ccc(S(=O)(=O)NCCC(=O)NCC(c2ccccc2OC)N2CCCC2)cc1 (stereo not drawn)	2	·	-9	·	11	11
Cn1c(SCC(=O)NC2CCCC2)nnc1-c1cccs1	-19	-3	-5	-1	1	3
CC(C)CN=C(NS(=O)(=O)c1ccccc1)C(Cl)(Cl)Cl	-1	78*	5	-1	3	5
COc1ccc(S(=O)(=O)Nc2cc(Sc3ncn[nH]3)c(O)c3ccccc23)cc1	8	·	65*	·	·	10
c1ccc(Nc2ccc(NCCc3c[nH]c4ccccc34)cc2)cc1	13	·	3	·	·	-10
CCC1(C)NC(=O)N(CC(=O)N2CCC(Cc3ccccc3)CC2)C1=O (stereo not drawn)	9	·	-4	-6	58*	6
Oc1ccccc1-c1nnc(SCCN2CCOCC2)n1Cc1ccccc1	15	19	12	-4	7	43*
Cc1cccc(C)c1-n1nnnc1C1(C)CCC(=O)N1CCc1ccccc1F (stereo not drawn)	2	·	2	·	·	0
COCCN1C(=S)N[C@@H](c2cccc(F)c2)C(C(=O)OC)=C1C	·	5	·	1	57*	·
CCOC(=O)c1sc2cc([N+](=O)[O-])cc(SCC(=O)OC)c2c1N	-3	36*	5	-7	8	-4
Cc1ccccc1NC(=S)N=Nc1c(O)n(C)c2ccc(S(=O)(=O)N3CCOCC3)cc12	-8	36*	-1	-6	-1	1
O=C(COC(=O)COc1ccc(Cl)cc1Cl)Nc1cccnc1Cl	-1	35*	7	6	7	3
O=c1cc(-c2c(F)c(F)c(F)c(F)c2F)oc2c(F)c(F)c(F)c(F)c12	·	-1	·	46*	17	·
C/C(CCC(=O)O)=N/Nc1ccc([N+](=O)[O-])cc1[N+](=O)[O-]	10	38*	1	-10	9	-5
CC(C)c1cc(Nc2cccc(O)c2)cc(C(C)C)c1O	·	42*	·	4	16	·
c1ccc(CSc2nnc(-c3cccnc3)o2)cc1	4	11	-4	2	-8	2
Cc1cccc(C2C3=C(Nc4[nH]n(-c5ccccc5)c(=O)c42)c2ccccc2C3=O)c1 (stereo not drawn)	20*	·	-11	·	·	4
CCn1c(=O)c(-c2cc(=O)[nH][nH]2)c(O)c2ccccc21	-1	15	-8	8	3	12
